Measurements taken from ChEMBL document CHEMBL5678802, “Small-molecule p21-activated kinase inhibitor PF-3758309 is a potent inhibitor of oncogenic signaling and tumor growth” (Proc Natl Acad Sci U S A, 2010).
Activity calls are given as the source filed them. The calls are words filed in the database; no cut-off is given here.

Assays:
NCI-H520 = experiment: Antiproliferative activity against human NCI-H520 cells assessed as inhibition of cell proliferation incubated for 3 days by CellTiter-Glo Luminescent Cell Viability Assay; assay type: functional, cell-based; details: NCI-H520, 72 h
How it was run: (§1)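 Cells of each line were plated in 384-well plates on day 1 and exposed to compound from day 2 for 3 days. On day 5 all medium was aspirated. Viable cell number was read by CellTiter-Glo luminescence, which quantifies cellular ATP.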

HCT-116 [1] = experiment: Downregulation of camptothecin-induced p53 level in human HCT-116 cells at 1 uM preincubated with compound for 15 mins followed by camptothecin stimulation and measured after 20 hrs by Western blot analysis; assay type: functional, cell-based; details: time 20.25 hrs
HCT-116 [2] = experiment: Antitumor activity against human HCT-116 cells xenografted in nude mouse assessed as inhibition of [3H]FLT uptake at 25 mg/kg, po administered once a day for 1 day and measured after 2 hrs post [3H]FLT administration by scintillation counter analysis relative to control; assay type: functional; details: HCT-116, 24 h
How it was run: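 HCT116 xenograft mice (tumors 300–350 mm3, n = 5 per group) received oral vehicle or compound, with harvests on days 2, 3 and 6. Isoflurane-anesthetized mice were given [3H]FLT (15 nCi/g, i.p.) 2 h before killing. Tumor and liver were weighed, solubilized and scintillation-counted. SUV = C/(ID/W), and uptake is reported as the tumor-to-liver SUV ratio.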

NCI-H1573 = experiment: Inhibition of anchorage independent cell growth in human NCI-H1573 cells incubated for 6 days by Alamar blue reagent based fluorescence plate reader analysis; assay type: functional; details: NCI-H1573, 144 h
HCT-116 [3] = experiment: Antitumor activity against human HCT-116 cells xenografted in nude mouse assessed as reduction in Src phosphorylation at Y527 residue at 15 to 150 mg/kg/day administered via pump for 18 hrs by Reverse-Phase protein array analysis; assay type: functional, organism-based; details: dose 15-150 mg/kg/day
SW-620 = experiment: Antiproliferative activity against human SW620 cells assessed as inhibition of cell proliferation incubated for 3 days by CellTiter-Glo Luminescent Cell Viability Assay; assay type: functional, cell-based; details: SW-620, 72 h; how it was run: as §1
Panc 02.03 = experiment: Antiproliferative activity against human Panc 02.03 cells assessed as inhibition of cell proliferation incubated for 3 days by CellTiter-Glo Luminescent Cell Viability Assay; assay type: functional, cell-based; details: Panc 02.03, 72 h; how it was run: as §1
MDA-MB-157 = experiment: Antiproliferative activity against human MDA-MB-157 cells assessed as inhibition of cell proliferation incubated for 3 days by CellTiter-Glo Luminescent Cell Viability Assay; assay type: functional, cell-based; details: MDA-MB-157, 72 h
How it was run: (§2)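 Cancer cell lines seeded in 384-well plates on day 1; compound added on day 2 and left for 3 days. On day 5 all medium was aspirated, and viable cells were quantified by CellTiter-Glo luminescence, which measures cellular ATP. Dose-dependent effects on proliferation were determined.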

[4] = target: Serine/threonine-protein kinase PAK 4 (Homo sapiens, UniProt O96013); details: dose 50.0 µM
Serine/threonine-protein kinase PAK 4, sequence (O96013 whole entry, looked up): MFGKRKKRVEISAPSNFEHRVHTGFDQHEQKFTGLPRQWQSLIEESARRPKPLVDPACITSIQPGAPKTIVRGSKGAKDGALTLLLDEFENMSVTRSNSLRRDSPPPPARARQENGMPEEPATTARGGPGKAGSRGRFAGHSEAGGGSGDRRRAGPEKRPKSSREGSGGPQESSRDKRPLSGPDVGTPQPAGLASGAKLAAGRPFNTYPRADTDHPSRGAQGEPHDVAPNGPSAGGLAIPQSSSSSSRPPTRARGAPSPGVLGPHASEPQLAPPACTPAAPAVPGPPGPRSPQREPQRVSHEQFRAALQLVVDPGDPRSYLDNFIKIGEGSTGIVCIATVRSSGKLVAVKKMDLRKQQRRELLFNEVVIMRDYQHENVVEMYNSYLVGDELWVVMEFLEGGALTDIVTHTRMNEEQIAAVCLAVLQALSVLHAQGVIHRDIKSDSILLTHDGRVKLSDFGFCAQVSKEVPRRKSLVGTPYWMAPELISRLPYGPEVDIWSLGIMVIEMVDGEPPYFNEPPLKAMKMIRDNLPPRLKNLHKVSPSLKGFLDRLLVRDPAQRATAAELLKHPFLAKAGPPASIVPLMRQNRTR

NCI-H1355 = experiment: Inhibition of anchorage independent cell growth in human NCI-H1355 cells incubated for 6 days by Alamar blue reagent based fluorescence plate reader analysis; assay type: functional; details: NCI-H1355, 144 h
[5] = Antiproliferative activity against human Panc 05.04 cells assessed as inhibition of cell proliferation incubated for 3 days by CellTiter-Glo Luminescent Cell Viability Assay; assay type: functional, cell-based; details: Panc 05.04, 72 h; how it was run: as §1
HCT-116 [6] = experiment: Antitumor activity against human HCT-116 cells xenografted in nude mouse assessed as increase in caspase 3 activation at 15 to 25 mg/kg, po administered twice daily for 6 days by immunohistochemical analysis; assay type: functional, organism-based; details: dose 15-25 mg/kg, time 6.0 day
How it was run: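 HCT116 cells (2 × 10^6 in 0.15 mL 1:1 Matrigel:PBS) were implanted s.c. in nude mice. At 300–350 mm3, mice were randomized into groups of five and dosed orally twice daily with vehicle, 15 or 25 mg/kg. Tumors were harvested on days 2, 3 and 6, paraformaldehyde-fixed and IHC-stained for caspase 3 (1:200). Three serial sections were scored 0–4 (0 = <2% to 4 = >7% positive cells).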

[7] = target: Ribosomal protein S6 kinase alpha-1 (Homo sapiens, UniProt Q15418); experiment: Inhibition of human RSK1 in presence of ATP
Ribosomal protein S6 kinase alpha-1, sequence (Q15418 whole entry): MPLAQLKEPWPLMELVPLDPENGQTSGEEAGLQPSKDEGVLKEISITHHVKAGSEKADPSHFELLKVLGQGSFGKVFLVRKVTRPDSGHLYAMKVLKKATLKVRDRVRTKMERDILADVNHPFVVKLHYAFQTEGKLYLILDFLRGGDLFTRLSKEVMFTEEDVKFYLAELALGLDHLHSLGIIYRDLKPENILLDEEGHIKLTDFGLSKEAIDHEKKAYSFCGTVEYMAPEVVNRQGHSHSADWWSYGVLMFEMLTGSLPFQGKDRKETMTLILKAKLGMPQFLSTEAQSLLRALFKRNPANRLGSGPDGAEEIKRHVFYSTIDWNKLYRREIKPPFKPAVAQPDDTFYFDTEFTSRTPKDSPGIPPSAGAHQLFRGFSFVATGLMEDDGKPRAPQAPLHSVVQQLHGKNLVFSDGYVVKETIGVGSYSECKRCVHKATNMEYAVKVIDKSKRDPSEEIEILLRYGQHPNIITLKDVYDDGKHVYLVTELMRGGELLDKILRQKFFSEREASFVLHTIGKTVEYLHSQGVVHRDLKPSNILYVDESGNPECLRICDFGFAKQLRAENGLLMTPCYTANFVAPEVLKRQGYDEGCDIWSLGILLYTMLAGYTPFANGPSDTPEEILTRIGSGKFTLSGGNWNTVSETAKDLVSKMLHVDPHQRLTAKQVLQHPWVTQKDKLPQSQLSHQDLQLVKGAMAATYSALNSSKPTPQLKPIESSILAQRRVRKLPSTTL

[8] = target: Ribosomal protein S6 kinase alpha-3 (Homo sapiens, UniProt P51812); experiment: Inhibition of human RSK2 in presence of ATP relative to control; details: concentration not given here
Ribosomal protein S6 kinase alpha-3, sequence (P51812 whole entry): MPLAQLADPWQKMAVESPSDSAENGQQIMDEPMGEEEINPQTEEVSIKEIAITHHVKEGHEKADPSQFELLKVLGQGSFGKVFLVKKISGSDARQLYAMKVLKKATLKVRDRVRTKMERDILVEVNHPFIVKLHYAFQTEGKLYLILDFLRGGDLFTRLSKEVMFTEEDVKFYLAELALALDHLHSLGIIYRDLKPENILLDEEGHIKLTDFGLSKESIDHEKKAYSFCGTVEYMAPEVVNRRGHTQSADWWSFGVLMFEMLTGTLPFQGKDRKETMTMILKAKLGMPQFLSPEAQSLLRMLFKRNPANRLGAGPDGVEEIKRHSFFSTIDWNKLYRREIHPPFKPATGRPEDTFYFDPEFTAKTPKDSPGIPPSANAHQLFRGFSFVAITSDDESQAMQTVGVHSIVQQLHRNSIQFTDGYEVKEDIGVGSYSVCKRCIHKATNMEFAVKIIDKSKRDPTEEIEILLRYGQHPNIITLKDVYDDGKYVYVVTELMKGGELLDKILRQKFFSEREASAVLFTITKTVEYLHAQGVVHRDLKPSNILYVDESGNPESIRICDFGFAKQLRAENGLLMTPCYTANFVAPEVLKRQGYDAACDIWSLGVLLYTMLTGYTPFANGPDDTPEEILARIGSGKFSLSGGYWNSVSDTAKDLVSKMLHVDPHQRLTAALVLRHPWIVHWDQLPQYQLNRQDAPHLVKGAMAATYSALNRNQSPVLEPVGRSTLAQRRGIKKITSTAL

[9] = target: cGMP-dependent protein kinase 1 (Homo sapiens) (UniProt Q13976); experiment: Inhibition of human PRKG1 in presence of ATP relative to control; details: concentration not given here
cGMP-dependent protein kinase 1 (Homo sapiens), sequence (Q13976 whole entry): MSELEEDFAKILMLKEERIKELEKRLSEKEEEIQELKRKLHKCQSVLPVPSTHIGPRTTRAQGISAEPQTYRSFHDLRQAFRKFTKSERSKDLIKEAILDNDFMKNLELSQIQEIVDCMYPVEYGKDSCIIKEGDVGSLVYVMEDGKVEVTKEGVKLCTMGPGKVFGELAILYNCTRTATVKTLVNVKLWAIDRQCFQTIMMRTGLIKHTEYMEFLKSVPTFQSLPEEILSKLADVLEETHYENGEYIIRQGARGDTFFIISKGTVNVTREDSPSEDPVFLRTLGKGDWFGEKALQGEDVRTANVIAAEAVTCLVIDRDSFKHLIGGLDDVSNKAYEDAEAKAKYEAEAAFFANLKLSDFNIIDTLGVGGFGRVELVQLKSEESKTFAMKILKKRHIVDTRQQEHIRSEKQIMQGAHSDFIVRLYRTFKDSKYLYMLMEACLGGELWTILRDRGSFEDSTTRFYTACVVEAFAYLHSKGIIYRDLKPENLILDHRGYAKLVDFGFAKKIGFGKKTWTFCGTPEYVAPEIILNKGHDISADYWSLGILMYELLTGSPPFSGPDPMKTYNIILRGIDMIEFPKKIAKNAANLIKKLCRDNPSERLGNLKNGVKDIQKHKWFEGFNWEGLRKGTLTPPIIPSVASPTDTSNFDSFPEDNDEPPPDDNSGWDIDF

NCI-H1299 = experiment: Inhibition of anchorage independent cell growth in human NCI-H1299 cells incubated for 6 days by Alamar blue reagent based fluorescence plate reader analysis; assay type: functional; details: NCI-H1299, 144 h
LS174T = experiment: Antiproliferative activity against human LS174T cells assessed as inhibition of cell proliferation incubated for 3 days by CellTiter-Glo Luminescent Cell Viability Assay; assay type: functional, cell-based; details: 72 h; how it was run: as §2
[10] = target: High affinity nerve growth factor receptor (Homo sapiens, UniProt P04629); experiment: Inhibition of human TRKa in presence of ATP by cellular assay
HCT-116 [11] = experiment: Downregulation of camptothecin-induced p21 waf1/cip1 level in human HCT-116 cells at 1 uM preincubated with compound for 15 mins followed by camptothecin stimulation and measured after 20 hrs by Western blot analysis; assay type: functional, cell-based; details: time 20.25 hrs
HCT-116 [12] = experiment: Antitumor activity against human HCT-116 cells xenografted in nude mouse assessed as tumor growth inhibition at 7.5 mg/kg, po administered twice daily for 9 to 18 days relative to control; assay type: functional; details: time 9-18 day, read-out: TGI
[13] = target: Tyrosine-protein kinase Yes (Homo sapiens, UniProt P07947); experiment: Inhibition of human YES1 in presence of ATP by cellular assay
Tyrosine-protein kinase Yes, sequence (P07947 whole entry): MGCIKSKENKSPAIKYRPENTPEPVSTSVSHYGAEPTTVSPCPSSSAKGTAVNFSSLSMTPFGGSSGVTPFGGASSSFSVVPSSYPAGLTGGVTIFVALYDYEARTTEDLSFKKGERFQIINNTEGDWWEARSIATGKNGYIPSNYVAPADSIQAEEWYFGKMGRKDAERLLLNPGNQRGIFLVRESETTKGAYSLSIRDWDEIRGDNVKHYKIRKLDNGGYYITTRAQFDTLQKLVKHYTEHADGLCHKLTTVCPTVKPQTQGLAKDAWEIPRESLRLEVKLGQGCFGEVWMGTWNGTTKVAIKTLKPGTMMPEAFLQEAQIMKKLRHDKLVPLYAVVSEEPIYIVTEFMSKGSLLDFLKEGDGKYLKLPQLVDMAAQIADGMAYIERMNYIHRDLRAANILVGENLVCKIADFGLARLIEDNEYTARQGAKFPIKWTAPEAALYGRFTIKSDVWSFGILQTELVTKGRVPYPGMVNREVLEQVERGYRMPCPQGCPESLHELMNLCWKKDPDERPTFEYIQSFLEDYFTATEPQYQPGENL

HCC1954 = experiment: Antiproliferative activity against human HCC1954 cells assessed as inhibition of cell proliferation incubated for 3 days by CellTiter-Glo Luminescent Cell Viability Assay; assay type: functional, cell-based; details: HCC1954, 72 h; how it was run: as §2
NCI-H358 = experiment: Inhibition of anchorage independent cell growth in human NCI-H358 cells incubated for 6 days by Alamar blue reagent based fluorescence plate reader analysis; assay type: functional; details: NCI-H358, 144 h
[14] = target: Proto-oncogene tyrosine-protein kinase Src (Homo sapiens, UniProt P12931); experiment: Inhibition of human SRC assessed as inhibition constant in presence of ATP
Proto-oncogene tyrosine-protein kinase Src, sequence (P12931 2-536 limits assumed): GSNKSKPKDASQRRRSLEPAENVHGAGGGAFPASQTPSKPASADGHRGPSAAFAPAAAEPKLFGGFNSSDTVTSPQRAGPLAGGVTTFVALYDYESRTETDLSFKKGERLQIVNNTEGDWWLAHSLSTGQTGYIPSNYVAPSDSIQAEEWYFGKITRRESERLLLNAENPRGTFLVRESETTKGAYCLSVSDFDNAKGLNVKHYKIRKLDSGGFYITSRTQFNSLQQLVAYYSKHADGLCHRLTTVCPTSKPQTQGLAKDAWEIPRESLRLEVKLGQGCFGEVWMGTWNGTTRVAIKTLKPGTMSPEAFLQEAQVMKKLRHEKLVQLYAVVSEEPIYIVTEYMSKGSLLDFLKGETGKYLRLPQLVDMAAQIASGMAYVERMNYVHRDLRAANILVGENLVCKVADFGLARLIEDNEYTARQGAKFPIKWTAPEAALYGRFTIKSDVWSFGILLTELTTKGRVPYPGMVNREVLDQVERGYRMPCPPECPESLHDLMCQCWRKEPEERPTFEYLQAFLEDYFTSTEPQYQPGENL

DLD-1 = experiment: Antitumor activity against PAK4 -/+ human DLD-1 cells xenografted in nude mouse assessed as tumor growth inhibition at 20 mg/kg, po administered once daily for 9 to 18 days relative to control; assay type: functional; details: time 9-18 day, read-out: TGI
How it was run: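 Tumor cells were implanted s.c. into the right flank of female nu/nu nude mice aged 6–8 weeks. Animals were randomized into treatment groups once tumors were established (example: day 8 postimplant, about 170 mm3, animals >22 g). Compound in 0.5% methylcellulose was given by oral gavage. Tumors were measured with calipers two to three times per week.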

[15] = target: Protein kinase C beta type (Homo sapiens, UniProt P05771); experiment: Inhibition of human PKCbeta1 in presence of ATP relative to control; details: concentration not given here
Protein kinase C beta type, sequence (P05771 2-671 limits assumed): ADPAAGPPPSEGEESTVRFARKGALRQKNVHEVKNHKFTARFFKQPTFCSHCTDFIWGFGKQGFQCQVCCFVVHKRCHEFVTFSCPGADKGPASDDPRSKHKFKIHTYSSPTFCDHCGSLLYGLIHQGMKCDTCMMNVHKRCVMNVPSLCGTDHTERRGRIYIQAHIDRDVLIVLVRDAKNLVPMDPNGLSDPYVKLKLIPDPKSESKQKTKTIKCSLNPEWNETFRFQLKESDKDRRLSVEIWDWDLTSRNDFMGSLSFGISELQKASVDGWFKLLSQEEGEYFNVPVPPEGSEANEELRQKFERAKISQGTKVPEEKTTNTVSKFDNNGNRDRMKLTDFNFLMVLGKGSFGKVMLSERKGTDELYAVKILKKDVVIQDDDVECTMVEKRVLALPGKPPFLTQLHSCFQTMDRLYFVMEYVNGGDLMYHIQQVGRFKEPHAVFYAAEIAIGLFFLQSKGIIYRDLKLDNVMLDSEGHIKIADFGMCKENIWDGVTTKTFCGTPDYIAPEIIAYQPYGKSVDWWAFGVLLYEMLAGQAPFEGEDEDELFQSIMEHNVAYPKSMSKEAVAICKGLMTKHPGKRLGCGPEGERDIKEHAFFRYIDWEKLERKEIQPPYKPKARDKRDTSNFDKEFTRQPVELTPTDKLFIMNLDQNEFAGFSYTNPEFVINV

HPAF-II = experiment: Antiproliferative activity against human HPAF-II cells assessed as inhibition of cell proliferation incubated for 3 days by CellTiter-Glo Luminescent Cell Viability Assay; assay type: functional, cell-based; details: 72 h; how it was run: as §2

In the case of Cc1nc(Nc2n[nH]c3c2CN(C(=O)N[C@H](CN(C)C)c2ccccc2)C3(C)C)c2sccc2n1 [PF-03758309], the IC50 (NCI-H520) is reported as 5.6 nM, the Activity (HCT-116 [1]) is reported as “Active” and the inhibition in vivo at 25 mg/kg (HCT-116 [2]) is reported as 33.8%. For the same compound, the IC50 (NCI-H1573) was 2.37 nM, the Activity (HCT-116 [3]) was “Active” and the IC50 (SW-620) was 5.7 nM. For the same compound, the IC50 (Panc 02.03) was 540 nM, the IC50 (MDA-MB-157) was 145 nM and the TdeltaS [4] was 6.7 kcal/mol. The IC50 (NCI-H1355) was 14.2 nM, the IC50 [5] was 51 nM and the Activity (HCT-116 [6]) was “Active”. For the same compound, the IC50 [7] was 2 nM, the inhibition [8] was 101% and the inhibition [9] was 97%. For the same compound, the IC50 (NCI-H1299) was 7 nM, the IC50 (LS174T) was 7.2 nM and the IC50 [10] was 2410 nM. For the same compound, the Activity (HCT-116 [11]) was “Active”, the inhibition in vivo at 7.5 mg/kg (HCT-116 [12]) was 64% and the IC50 [13] was 612 nM. It also gave an IC50 (HCC1954) of 0.33 nM, an IC50 (NCI-H358) of 7.7 nM and a Ki [14] of 32 nM. For the same compound, the inhibition in vivo at 20 mg/kg (DLD-1) was 0%, the inhibition [15] was 71% and the IC50 (HPAF-II) was 517 nM.
